Data from PMC4459094 (FEBS Open Bio, 2015).

How the values were obtained:
hMIP = details: continuous activity assay with fluorogenic substrate Abz-GFSPFRQ-EDDnp; cited from earlier work
[1] = biological target: T1, recombinant human mitochondrial intermediate peptidase (hMIP) (Homo sapiens, UniProt Q99797); experiment: Hydrolysis of FRET peptides by hMIP in solution; type: biochemical; details: analogue without the P8 and P5 versus Abz-FRSGQPLQNKVQLQ-EDDnp
T1 sequence (Q99797 36-713): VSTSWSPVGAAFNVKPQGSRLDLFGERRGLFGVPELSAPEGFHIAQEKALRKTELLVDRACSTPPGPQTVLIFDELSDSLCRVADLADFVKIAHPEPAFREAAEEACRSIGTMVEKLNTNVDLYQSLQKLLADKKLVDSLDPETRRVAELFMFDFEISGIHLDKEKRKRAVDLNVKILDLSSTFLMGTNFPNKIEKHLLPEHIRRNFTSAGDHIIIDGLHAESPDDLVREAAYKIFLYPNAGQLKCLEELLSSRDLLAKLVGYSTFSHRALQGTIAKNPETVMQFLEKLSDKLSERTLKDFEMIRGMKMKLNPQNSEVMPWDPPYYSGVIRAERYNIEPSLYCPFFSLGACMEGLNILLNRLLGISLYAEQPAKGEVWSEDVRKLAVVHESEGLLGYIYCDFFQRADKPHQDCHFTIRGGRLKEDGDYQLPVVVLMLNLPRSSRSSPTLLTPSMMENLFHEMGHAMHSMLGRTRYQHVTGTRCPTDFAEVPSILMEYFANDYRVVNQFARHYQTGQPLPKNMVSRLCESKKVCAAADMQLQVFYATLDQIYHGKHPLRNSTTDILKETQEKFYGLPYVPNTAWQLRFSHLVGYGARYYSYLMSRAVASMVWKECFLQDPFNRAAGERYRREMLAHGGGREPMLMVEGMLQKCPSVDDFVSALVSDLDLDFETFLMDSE
Summary of the method: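 Recombinant human MIP with an N-terminal His6 tag replacing the mitochondrial signal sequence, expressed in E. coli BL21(DE3)pLysS and purified by Ni-affinity then anion-exchange chromatography. Abz/EDDnp FRET peptide hydrolysis was followed fluorometrically (ex 320, em 420 nm). Rates were converted to moles per second using standard peptide fluorescence before and after total hydrolysis, with under 10% substrate consumed. kcat, KM and kcat/KM are given as means ± SD.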

fold lower specificity constant than Abz-FRSGQPLQNKVQLQ-EDDnp [1] [fold] | Compound | inhibition of hMIP (hMIP)
 | C[C@H](CS)C(=O)N1CCC[C@H]1C(=O)O [captopril] | small level of inhibition
 | O=C(O)CNC(=O)C(CS)Cc1ccccc1 (stereo not drawn) [thiorphan] | small level of inhibition
7 | Abz-QPLQNKVQ-EDDnp [Abz-QPLQ↓NKVQ-EDDnp] | 
